# B1: Osa-1-4 twister ribozyme (parent)
# chain: CCGCCUAACACUGCCAAUGCCGGUCCCAAGCCCGGAUAAAAGUGGAGGGGGCGG
# Variants of: B1
# Test: self-cleavage, relative activity (ratio to wild type); higher = more cleavage; co-transcriptional
# In short: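 The 48 positions downstream of the cleavage site in a 54-nucleotide Oryza sativa twister ribozyme template were synthesised at 97 % wild-type base and 1 % of each other base. The template was transcribed in vitro at 37 °C for 2 h, with self-cleavage allowed during transcription. Reads with or without upstream sequence after deep sequencing marked cleavage status, and relative activity is fraction cleaved normalised to wild type.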
row,Variant,self-cleavage
1,C20G G23U,0.04
2,C20G G23A,0.06
3,C20A U24G,0.06
4,C20A U24C,0.17
5,C20A U24A,0.37
6,C20A G34A,0.84
7,C20A G34U,0.64
8,C20A G34C,0.26
9,C20G U12A,0.09
10,C20G U12C,0.07
11,C20G U12G,0.04
12,C20A G30U,0.03
13,C20A G30C,0.04
14,C20A G30A,0.04
15,C20G G51A,0.09
16,C20G G51U,0.06
17,C20G G51C,0.03
18,C20G C25A,0.06
19,C20G C25G,0.06
20,C20G C25U,0.21
21,C20G C27G,0.05

row,Variant,self-cleavage
1,C20G C27U,0.05
2,C20G C27A,0.04
3,C20G G50C,0.06
4,C20G G50A,0.23
5,C20G G50U,0.09
6,C20A C31U,0.81
7,C20A C31A,0.04
8,C20A C31G,0.14
9,C20G G47A,0.05
10,C20G G47U,0.03
11,C20G G47C,0.04
12,C20A C33G,0.05
13,C20A C33U,0.76
14,C20A C33A,0.08
15,C20G G34C,0.08
16,C20G G34A,0.08
17,C20G G34U,0.06
18,C20A G49A,0.2
19,C20A G49C,0.06
20,C20A G49U,0.16
21,C20A G23A,0.18

row,Variant,self-cleavage
1,C20A G23C,0.03
2,C20A G23U,0.1
3,C20G C32A,0.03
4,C20G C32G,0.06
5,C20G C32U,0.03
6,C20A C25U,0.78
7,C20A U43A,0.77
8,C20A U43C,0.58
9,C20A U43G,0.71
10,C20G G45U,0.02
11,C20G G45A,0.04
12,C20G G45C,0.03
13,C20G C21G,0.24
14,C20G C21U,0.29
15,C20G C21A,0.46
16,C20G C31A,0.02
17,C20G C31U,0.07
18,C20G C31G,0.09
19,C20A G54U,0.76
20,C20A G54A,0.75
21,C20A G54C,0.78

row,Variant,self-cleavage
1,C20A G22C,0.07
2,C20A G22A,0.39
3,C20A G22U,0.53
4,C20G G48C,0.04
5,C20G G48U,0.03
6,C20G G48A,0.03
7,C20A G19U,0.78
8,C20A G19A,0.86
9,C20A G19C,0.31
10,C20A G48A,0.09
11,C20A G48C,0.07
12,C20A G48U,0.09
13,C20G C33U,0.05
14,C20G C33A,0.04
15,C20G C33G,0.05
16,C20G G35A,0.27
17,C20G G35C,0.28
18,C20G G35U,0.27
19,C20G C52G,0.11
20,C20G C52A,0.08
21,C20G C52U,0.17

# Source: the RNAGym collection of RNA variant scans (doi:10.1002/anie.201605470)
